From ChEMBL document CHEMBL4152257, “Discovery of novel β-carboline/acylhydrazone hybrids as potent antitumor agents and overcome drug resistance” (Eur J Med Chem, 2018)

Key:
[1] = test system: MCF7; assay: Induction of apoptosis in human MCF7 cells assessed as late apoptotic cells at 10 uM after 48 hrs by annexin V-FITC/PI dual staining based flow cytometry (reference value: 11.1%); format: functional
[2] = test system: NCI-H460; assay: Antiproliferative activity against human H460 cells at 1 uM after 48 to 72 hrs by MTT assay relative to control; format: functional
Summary of the method: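 Single-concentration screen in the MTT proliferation assay: log-phase cells seeded and allowed to adhere, exposed to compound at 1 µM for 48 h or 72 h, MTT added for 2-3 h, formazan dissolved in DMSO; percent inhibition versus control.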

[3] = test system: NCI/ADR-RES; assay: Induction of apoptosis in human MCF7/ADR cells assessed as late apoptotic cells at 30 uM after 48 hrs by annexin V-FITC/PI dual staining based flow cytometry (reference value: 5.02%); format: functional
[4] = test system: MCF7; assay: Cell cycle arrest in human MCF7 cells assessed as accumulation at G0/G1 phase at 10 uM after 18 hrs by propidium iodide staining based flow cytometry (reference value: 45.22%); format: functional
[5] = test system: MCF7; assay: Induction of apoptosis in human MCF7 cells assessed as late apoptotic cells after 48 hrs by annexin V-FITC/PI dual staining based flow cytometry; format: functional, cell-based

Compound N#Cc1ccc(COc2cccc(/C=N/NC(=O)c3cc4c(cn3)[nH]c3ccccc34)c2)cc1 has an Activity [1] of 20.1%, an inhibition at 1 µM [2] of 51% and an Activity [3] of 21.9%. For the same compound, the Activity [4] was 36.05% and the Activity [5] was “Dose-dependent effect”.
